Columns and labels:
[1] = molecular target: T1, Polyunsaturated fatty acid lipoxygenase ALOX15 (Mus musculus) (UniProt P39654); test: Inhibition of 15-LOX-1 in C57bl/6 mouse precision-cut lung slices assessed as reduction in LPS-stimulated iNOS mRNA expression level at 50 uM incubated for 20 hrs followed by LPS stimulation for 4 hrs in presence of linoleic acid by RT-qPCR analysis
T1 sequence (whole entry): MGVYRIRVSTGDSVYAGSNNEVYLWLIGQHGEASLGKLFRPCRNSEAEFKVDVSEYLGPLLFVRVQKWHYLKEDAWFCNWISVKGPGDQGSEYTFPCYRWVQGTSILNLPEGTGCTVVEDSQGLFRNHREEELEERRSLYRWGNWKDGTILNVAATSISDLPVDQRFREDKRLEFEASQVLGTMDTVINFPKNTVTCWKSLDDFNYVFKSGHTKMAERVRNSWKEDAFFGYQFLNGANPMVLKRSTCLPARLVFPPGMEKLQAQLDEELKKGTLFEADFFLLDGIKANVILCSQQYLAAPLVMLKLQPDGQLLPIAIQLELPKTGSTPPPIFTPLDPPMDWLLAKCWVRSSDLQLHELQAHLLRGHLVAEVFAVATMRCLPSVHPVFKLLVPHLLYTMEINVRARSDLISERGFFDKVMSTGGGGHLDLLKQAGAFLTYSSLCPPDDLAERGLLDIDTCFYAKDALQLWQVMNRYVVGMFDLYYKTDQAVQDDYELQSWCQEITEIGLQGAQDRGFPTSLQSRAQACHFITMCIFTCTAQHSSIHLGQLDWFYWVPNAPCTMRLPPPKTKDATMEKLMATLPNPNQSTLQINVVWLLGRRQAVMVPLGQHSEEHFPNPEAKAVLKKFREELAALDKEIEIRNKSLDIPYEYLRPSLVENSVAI
Summary of the method: (§1)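 Lung slices, 250 μm, were cut from agarose-filled lungs of male C57bl/6 mice aged 8-10 weeks and cultured at 37 °C in 5% CO2 in supplemented DMEM, 3 slices per well. Inhibitor was given for 20 h with 10 μM linoleic acid. For the last 4 h, 10 ng/ml LPS plus 10 ng/ml IFNγ were added. Read-out was RT-qPCR (10 ng cDNA, GAPDH assay included), in duplicate or triplicate wells, as fold change versus LPS/linoleic acid control, with 4-6 independent experiments.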

[2] = molecular target: T1, Polyunsaturated fatty acid lipoxygenase ALOX15 (Mus musculus); test: Inhibition of 15-LOX-1 in C57bl/6 mouse precision-cut lung slices assessed as reduction in LPS-stimulated IL-1beta mRNA expression level at 50 uM incubated for 20 hrs followed by LPS stimulation for 4 hrs in presence of linoleic acid by RT-qPCR analysis; summary of the method: as §1
[3] = molecular target: T1, Polyunsaturated fatty acid lipoxygenase ALOX15 (Mus musculus); test: Inhibition of 15-LOX-1 in mouse HT22 cells assessed as protection against glutamate-induced cell death by measuring increase in cell viability up to 20 uM cotreated with glutamate for 14 to 16 hrs by MTT assay; type: cell-based; conditions: HT-22
Summary of the method: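 HT-22 cells were seeded at 8x10^3 per well and incubated overnight. They were challenged with 4 mM glutamate in DMEM/10% FCS. Inhibitor was given either with glutamate (1-20 µM; PD146176 at 1 µM) or added at 5 or 10 µM 2, 4, 6 or 8 h after glutamate. After 14-16 h, MTT was added at 0.5 mg/mL for 1 h at 37 °C. Formazan was dissolved in DMSO and read at 570 nm minus 630 nm background, expressed relative to control. Three experiments were run with 6-8 replicates each.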

inhibition [1]: 50% | inhibition [2]: 50%
Structure (SMILES): CCCCNC(=O)c1cc(-c2ccccc2)sc1N
inhibition [3]: Dose-dependent effect

— ChEMBL document CHEMBL3871264, “Design of a novel thiophene inhibitor of 15-lipoxygenase-1 with both anti-inflammatory and neuroprotective properties” (Eur J Med Chem, 2016)
